# Screening data: PubChem, several laboratories
# NALP1 yeast inh = blocks the NALP1 inflammasome reconstituted in yeast; 0.61% of 280,000 active; S. cerevisiae NALP1/ASC/caspase-1 growth, X-gal OD620, 72 h; AID 2071; inhibition, % at 10 µM; in the data active means inhibition mostly above about 24%, no sharp cut-off; inactive means mostly below about 32%
# ALR inh = human ALR oxidase inhibition via reduced H2O2; purified ALR, DTT oxidation, H2O2 HRP-luminol luminescence; inhibition, % (test concentration not listed); 3.8% of 290,000 active; AID 485317;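 active means mean replicate inhibition above about 79%, with every replicate also reaching it, limit read from the data; inconclusive means only one of the two criteria met; inactive means mean below limit and not every replicate reaching it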
# ATG4B inh = inhibitors of human ATG4B cysteine protease. ATG4B cleavage of LC3-PLA2, NBD-HPC fluorescence, 1 h. 0.51% of 340,000 active. inhibition, % at 8.33 µM. Q9Y4P1; in the data active means inhibition above about 40%
# Target sequence (Q9Y4P1 whole entry, looked up): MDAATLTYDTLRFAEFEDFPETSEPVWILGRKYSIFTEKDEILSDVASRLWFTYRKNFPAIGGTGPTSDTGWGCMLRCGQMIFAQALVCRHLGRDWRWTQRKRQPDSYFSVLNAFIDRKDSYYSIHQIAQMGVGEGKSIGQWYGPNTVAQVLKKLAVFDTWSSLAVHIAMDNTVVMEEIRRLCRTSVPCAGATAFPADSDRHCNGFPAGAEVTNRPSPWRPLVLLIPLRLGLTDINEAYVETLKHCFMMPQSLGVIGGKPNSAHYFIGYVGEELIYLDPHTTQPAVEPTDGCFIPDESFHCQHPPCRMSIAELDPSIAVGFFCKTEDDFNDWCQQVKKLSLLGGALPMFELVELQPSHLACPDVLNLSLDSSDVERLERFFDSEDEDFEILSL
# NALP3 yeast inh = blocks the NALP3 inflammasome reconstituted in yeast; Yeast reconstituted NLRP3/ASC/caspase-1, beta-gal luminescence, 24 h; inhibition, % at 10 µM; 0.39% of 330,000 active;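 active means inhibition of 50% or more; inactive means inhibition below 50%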
# Calb FLC = affects C. albicans growth with fluconazole; C. albicans CaCi-2 + fluconazole, Alamar Blue growth, 48 h; growth inhibition, % (concentration not given with the values); 0.57% of 300,000 active; AID 1979;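 active means growth inhibition above about 58% in most replicates, limit read from the data, passing the limit was not always enough; inconclusive means exactly half the replicates above a set limit; inactive means most replicates below a set limit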;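 further: all wells also contain fluconazole at 8 µg/ml as a sub-toxic cotreatment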
# UCH37 inh = blocks the human deubiquitinase UCH37; Q9Y5K5; purified proteasome/UCH37, Ub-AMC cleavage fluorescence; inhibition, % (concentration not given with the values); 0.33% of 330,000 active; AID 588478;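 active means mean inhibition over replicate wells above about 20%, limit read from the data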
# Target sequence (Q9Y5K5 whole entry, looked up): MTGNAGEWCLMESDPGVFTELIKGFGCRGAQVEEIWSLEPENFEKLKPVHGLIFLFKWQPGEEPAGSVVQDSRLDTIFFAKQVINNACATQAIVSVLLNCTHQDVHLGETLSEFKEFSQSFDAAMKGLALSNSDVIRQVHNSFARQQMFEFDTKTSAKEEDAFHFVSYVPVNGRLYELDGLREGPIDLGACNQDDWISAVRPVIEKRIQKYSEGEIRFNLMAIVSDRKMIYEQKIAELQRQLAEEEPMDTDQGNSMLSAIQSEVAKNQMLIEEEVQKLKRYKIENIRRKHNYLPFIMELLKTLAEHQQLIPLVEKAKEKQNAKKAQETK
#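 Test system – human UCH37 enzyme supplied as purified proteasome complex · Incubation – 30 min preincubation with enzyme, 25 min cleavage at room temperature · Detection – AMC fluorescence from Ub-AMC cleavage, excitation 355 nm, emission 460 nm · Benchmarks – no-proteasome wells (full inhibition) and compound-free wells (no inhibition)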
# A number is an active result; i = inactive; ? = inconclusive; nt = no result shown. Sampled rows, rich in hits. Any-hit rate of the full collection: about 4.8%.
SMILES,NALP1 yeast inh,ALR inh,ATG4B inh,NALP3 yeast inh,Calb FLC,UCH37 inh
S=C(NCCc1ccccn1)Nc1ccccc1Cl,i,94.1,i,i,i,i
COc1ccc(-c2n[nH]c(=S)n2-c2ccc(C)cc2C)cc1,i,i,i,i,i,i
O=C(NC(=S)N1CCN(c2ccc(F)cc2)CC1)c1cccs1,i,95,i,i,i,i
CCOC(=O)c1ccc(NC(=O)N2CCOCC2)cc1,i,i,i,i,i,i
COc1ccc(NC(=O)CSc2nnc(Cc3ccc(C)cc3)c(=O)n2N)cc1OC,nt,90.9,i,i,i,i
Cc1oc(-c2ccccc2Cl)nc1CS(=O)CC(=O)NC1CC1 (stereo not given),i,99,i,i,i,i
Cc1nn(-c2ccccc2)c(N2CCCC2)c1/C=N/NC(=O)c1ccccc1O,i,i,i,i,90.6,nt
Cc1oc(-c2ccccc2Cl)nc1CS(=O)(=O)CC(=O)NC1CCCC1,i,97.8,i,i,i,i
Cc1cc2nc(CO)[nH]c2cc1C,i,i,i,i,i,i
Oc1ccccc1C=Nn1c(-c2cccs2)n[nH]c1=S,nt,nt,nt,nt,nt,i
Cc1ccc(-c2cc(C(=O)NN=Cc3cccnc3)c3ccccc3n2)cc1C,nt,nt,nt,nt,nt,i
N#Cc1ccsc1NC(=O)CN1CCN(c2ccccc2O)CC1,i,99.1,i,i,i,i
COc1cccc2cccc(C=Nn3cnnc3)c12,nt,nt,nt,nt,nt,i
O=Cc1cn(CCC(=O)O)nc1-c1cccc(Br)c1,i,i,i,i,i,i
Cc1cc2c(cc1C)-c1c(ssc1=Nc1ccc(S(N)(=O)=O)cc1)C(C)(C)N2,i,i,i,i,i,i
CCOC(=O)N1CCN(C(=O)CSCC(=O)Nc2nc(-c3cccs3)cs2)CC1,i,89.6,i,i,i,i
Cc1cccc(N2C(=O)C(O)=C(C(=O)c3cccs3)C2c2ccc(F)cc2)n1 (stereo not given),i,i,i,i,?,i
COc1ccc([N+](=O)[O-])cc1NC(=O)CS(=O)(=O)c1ccc(C)cc1,i,nt,i,i,i,i
Clc1ccc2nc(N3CCCCC3)sc2c1,i,i,i,i,i,i
CCN1c2ccccc2NC2N=C(OC)C(c3ccccc3)C21 (stereo not given),i,99,i,i,i,i
O=c1[nH]cc(F)c(=O)[nH]1,116,i,i,nt,nt,nt
COc1ccc(Nc2nc(C(=O)NCCCN3CCOCC3)cs2)cc1,i,83.0,i,i,?,i
Cc1ccc(-c2cc(C(=O)NN=Cc3ccc([N+](=O)[O-])o3)c3ccccc3n2)o1,nt,nt,nt,nt,nt,i
COc1cc(/C=C/C(=O)c2ccc([N+](=O)[O-])o2)ccc1O,nt,?,i,i,i,i
COc1ccnc(Oc2ccccc2)c1C(=O)N/C=N/OCc1ccccc1,i,i,i,i,i,i
SMILES,NALP1 yeast inh,ALR inh,ATG4B inh,NALP3 yeast inh,Calb FLC,UCH37 inh
Cc1ccc(C(=O)NN=Cc2ccc(OC(=O)c3cccc(F)c3)cc2)cn1,nt,nt,nt,nt,nt,i
COc1ccc(Cl)cc1S(=O)(=O)N1CCN=C1C,i,i,i,i,i,i
O=C(CSc1nnc(SCc2ccccc2)s1)NN=C/C=C/c1ccco1,nt,nt,nt,nt,nt,i
Cc1cc2c(c(=O)o1)C(CCC1CCCCC1)C(C#N)=C(N)O2 (stereo not given),i,97,i,i,i,i
Cc1ccc(S(=O)(=O)N=C2SC(CC(=O)Nc3ccc(F)cc3)C(=O)N2c2ccccc2)cc1 (stereo not given),nt,nt,nt,nt,nt,i
O=c1c(-c2nnc(SCc3ccc(Cl)cc3)o2)cccn1Cc1ccccc1,25,i,i,i,i,i
O=C(CSC1=NCCS1)Nc1ccccc1F,i,98.7,i,i,?,i
COc1cccc(NC(=O)CSc2nc3c(sc4ccccc43)c(=O)n2CCCN2CCCC2)c1,i,97,i,i,i,i
c1ccc(Oc2nc(N3CCOCC3)nc(N3CCOCC3)n2)cc1,i,88,i,i,?,i
O=C(COc1ccccc1)NN=Cc1ccc(O[C@@H]2O[C@H](CO)[C@@H](O)[C@H](O)[C@H]2O)cc1,nt,nt,nt,nt,nt,i
CC(C)n1cnc2cc(NC(=O)c3ccco3)ccc21,i,i,i,i,i,i
O=C(Nc1nc(-c2cccs2)cs1)c1ccc(Cl)s1,i,97,i,i,i,i
COc1ccc(C(CNC(=O)CNC(=O)c2ccc(F)cc2)N2CCCC2)cc1 (stereo not given),nt,i,i,i,nt,i
O=C(NCCc1c[nH]c2ccccc12)C(=O)NCC1OCCCN1S(=O)(=O)c1ccc(F)cc1 (stereo not given),i,i,i,i,i,i
O=C(CN1c2ccccc2Sc2ccccc21)NN=Cc1ccc([N+](=O)[O-])cc1,nt,nt,nt,nt,nt,i
c1cn2cc(CSC3CCCCC3)nc2s1,36,i,i,i,i,i
CC(C)[C@H](N)c1nnc(SCC(=O)c2ccc(Cl)cc2)o1,i,98,i,i,i,i
COC(=O)c1sc(-c2ccc(C(C)(C)C)cc2)cc1NC(=O)COCC(=O)O,nt,98,i,i,?,i
O=C(CCC(=O)Nc1ccccc1Cl)NNS(=O)(=O)c1ccc(Cl)cc1,i,i,i,i,110.6,i
Cc1c(C(=O)NN=Cc2cccs2)nnn1-c1nonc1N,nt,nt,nt,nt,nt,i
O=C(O)c1ccc(NCc2cccs2)cc1,i,i,i,i,i,i
O=C(O)/C(=C\c1ccco1)NC(=O)c1ccccc1,i,97,i,i,i,i
CCOC(=O)CSC1=NC(=O)/C(=C\c2ccc(Cl)cc2)S1,i,99,i,i,i,i
CCCc1cc(=O)[nH]c(Nc2ccc(O)cc2)n1,i,99.0,i,i,i,i
CCOC(=O)/C(=N\Nc1ccccc1Cl)N1CCN(C)CC1,i,98,i,i,i,nt
SMILES,NALP1 yeast inh,ALR inh,ATG4B inh,NALP3 yeast inh,Calb FLC,UCH37 inh
Cc1cccc(N2CCN(C(=O)CC(NC(=O)c3ccccc3Cl)c3ccccc3)CC2)c1C (stereo not given),i,i,i,i,i,i
CC(=O)Nc1ccc(SC[C@H](CC(C)C)N2CCN(CCc3ccccc3)CCC2=O)cc1,i,98.8,i,i,i,i
Cc1cnn(-c2cc(NN=Cc3ccccc3F)ncn2)c1,nt,nt,nt,nt,nt,i
CCN(CC)c1ccc(Nc2cc3n(c(=O)n2)CCc2cc(OC)c(OC)cc2-3)cc1,i,99.8,i,i,i,i
CCOC(=O)C(=NNc1ccccc1OC)N1CCCc2ccccc21,nt,nt,nt,nt,nt,i
NC(=NOS(=O)(=O)c1cccc([N+](=O)[O-])c1)c1ccncc1,nt,nt,nt,nt,nt,i
COc1ccc(C(C)=NNC(=O)CNC(=O)/C=C\c2ccco2)cc1,nt,nt,nt,nt,nt,i
COc1ccc(C(=O)NNC(=S)NC(=O)c2ccc(Br)o2)cc1OC,i,85.6,i,i,i,i
Cc1cccc(-n2c(C)c(-c3ccccc3)[nH]c2=S)c1,i,82,i,i,i,i
CC(C)c1ccc(NC(=S)Nc2ccc3[nH]c(=O)[nH]c3c2)cc1,i,i,i,i,i,i
CCNC(=O)Oc1ccc(-c2csnn2)cc1,i,99,i,i,i,i
CCCCC(C)=NNC(=O)c1cn(-c2ccccc2)nc1-c1ccccc1,nt,nt,nt,nt,nt,i
COc1ccc(C(=O)NC(=S)NNC(=O)c2ccc3ccccc3n2)cc1,i,i,i,i,108.1,i
Cc1ccc(-c2nc(CS(=O)CC(=O)NC3CC3)c(C)o2)cc1 (stereo not given),i,99,i,i,i,i
Cc1nc(NC(=O)CSc2nnnn2C)sc1C,i,i,i,i,i,i
O=C(Cn1ccccc1=S)c1ccc(Cl)c(Cl)c1,nt,i,i,i,i,i
Cc1cccc(N2CCN(C(=O)NC3CCCCC3)CC2C)c1 (stereo not given),i,88,i,i,i,i
